Experimental data: ChEMBL document CHEMBL1649392, “Synthesis of substituted 3-amino-N-phenyl-1H-indazole-1-carboxamides endowed with antiproliferative activity” (Eur J Med Chem, 2011)
The source made the active and inactive calls.

Legend:
Type in all cases: functional, cell-based
[1] = test system: K562; assay: Induction of cell cycle arrest in human K562 cells assessed as increase in accumulation at G0/G1 phase at 60 uM after 24 hrs by flow cytometric analysis
Method in brief: (§1)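 K562 myeloblastic leukemia cells cultured 24 h with compound at 20, 40 or 60 µM, or untreated. Cells washed in ice-cold PBS and resuspended at 10⁶/mL in hypotonic propidium iodide (50 µg/mL) with 0.03% Nonidet P-40 in 0.1% sodium citrate. After 30 min, DNA content read by flow cytometry; sub-G0/G1, G0/G1, S and G2/M fractions scored.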

[2] = test system: K562; assay: Induction of cell cycle arrest in human K562 cells assessed as decrease in accumulation at S phase at 40 uM after 24 hrs by flow cytometric analysis; method in brief: as §1
[3] = test system: K562; assay: Induction of cell cycle arrest in human K562 cells assessed as decrease in accumulation at G2/M phase at 40 uM after 24 hrs by flow cytometric analysis; method in brief: as §1
[4] = test system: K562; assay: Induction of apoptosis in human K562 cells assessed as increase in hypophosphorylated Rb level at 60 uM after 1.5 hrs by flow cytometric assay
Method in brief: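 K562 cells treated with or without 60 µM compound. 1.5 × 10⁶ cells washed in PBS, fixed and permeabilized 20 min in Cytofix/Cytoperm, then washed in Perm/Wash buffer. Stained 30 min at 4 °C with FITC anti-total pRb or PE anti-hypophosphorylated pRb mAbs, washed, and analysed by flow cytometry.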

Measured: Activity

Nc1nn(C(=O)Nc2ccc(Cc3ccccc3)cc2)c2ccc(Cl)cc12
active: all assays above
